From ChEMBL document CHEMBL4325875, “Computer-aided design, synthesis and biological characterization of novel inhibitors for PKMYT1” (Eur J Med Chem, 2019) come the findings set out here.

pIC50, pKi: −log10 of the molar value.

Assay [1] has as its target T1, Membrane-associated tyrosine- and threonine-specific cdc2-inhibitory kinase (Homo sapiens) (UniProt Q99640).
T1 sequence (whole entry): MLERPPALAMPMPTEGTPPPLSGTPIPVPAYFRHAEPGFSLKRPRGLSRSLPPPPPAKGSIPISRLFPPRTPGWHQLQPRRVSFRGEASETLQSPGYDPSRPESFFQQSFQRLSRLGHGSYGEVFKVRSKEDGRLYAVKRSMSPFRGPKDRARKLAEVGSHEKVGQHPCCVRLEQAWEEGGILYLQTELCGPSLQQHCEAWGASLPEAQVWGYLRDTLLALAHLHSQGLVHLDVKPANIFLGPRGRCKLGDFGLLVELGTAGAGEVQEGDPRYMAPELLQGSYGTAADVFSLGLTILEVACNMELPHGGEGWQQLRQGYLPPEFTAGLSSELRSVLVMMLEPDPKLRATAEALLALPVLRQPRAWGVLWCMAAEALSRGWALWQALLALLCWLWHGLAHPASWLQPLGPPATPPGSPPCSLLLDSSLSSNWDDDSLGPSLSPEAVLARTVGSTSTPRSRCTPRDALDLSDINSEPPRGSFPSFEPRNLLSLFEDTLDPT
Put plainly: Displacement of (6-FAM)KI(pY)VV from PKMYT1 kinase domain (unknown origin) at 20 uM by fluorescence polarization binding assay relative to control. In short, it runs like this:
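PKMYT1 kinase domain (recombinantly expressed and purified) used in a fluorescence anisotropy binding assay with a fluorescently labelled ATP-competitive tracer. Each compound screened at 20 μM in triplicate. Dasatinib 10 μM served as inhibitory control and 1% DMSO as vehicle control. Compounds giving >60% tracer displacement were retested at 20 and 5 μM in triplicate.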
Background: Fluorescence polarisation rises when a labelled molecule tumbles more slowly, as on binding a larger partner.

For assay [2], the target named is T2, Membrane-associated tyrosine- and threonine-specific cdc2-inhibitory kinase (Homo sapiens, UniProt Q99640).
T2 sequence (Q99640 whole entry): T1 sequence (whole entry)
Put plainly: […] from PKMYT1 kinase domain (unknown origin) by fluorescence polarization binding assay.

Assay [3] addresses T2, Membrane-associated tyrosine- and threonine-specific cdc2-inhibitory kinase. Put plainly: Displacement of (6-FAM)KI(pY)VV from full length PKMYT1 (unknown origin) by fluorescence polarization immuno assay. In short, it runs like this: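 Full-length PKMYT1, expressed and purified, was tested in the fluorescence polarization-based activity assay (FPIA) to give IC50 and Ki. Controls were 10 μM dasatinib and 1% DMSO. Anisotropy r was calculated, and Δr was taken as the difference between the PKMYT1 reaction and the reaction without PKMYT1. Data are given as means ± SEM.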

What is called inhibition is the relative decrease from the control value, in per cent. The low end stands for little suppression, the high end for strong suppression. For `Cc1cnc(Nc2ccc(N3CCOCC3)cc2)nc1Nc1cc(O)ccc1Cl`, the inhibition in assay [1] was < 10%. On the same count and under the same terms, to `CSc1cnc(Nc2ccc(N3CCOCC3)cc2)nc1Nc1cc(C)ccc1Cl` belongs 13%. What is called pIC50 is the IC50 on a negative log10 scale, so that one unit is a factor of ten. On to `Oc1cccc(Nc2nc(Nc3ccc(N4CCOCC4)cc3)ncc2Cl)c1`, for which the negative logarithm of the IC50 (pIC50) in assay [2] is 5.22; in assay [3], 6.21. For the same molecule, in assay [1], the inhibition was determined as 75%. As for `Cc1ccc(Nc2nc(Nc3ccc(N4CCOCC4)cc3)ncc2OCc2ccccc2)cc1O`, the inhibition in assay [1] is < 10%. The same measure, in the same setting: to `Cc1ccc(Nc2nc(Nc3ccc(N4CCOCC4)cc3)ncc2Br)cc1O` belongs 26.7%; to `COc1ccc(Nc2nc(Nc3ccc(N4CCOCC4)cc3)ncc2Br)cc1O`, 27%. With `CNC(=O)c1ccccc1Nc1nc(Nc2ccc(N3CCOCC3)cc2)ncc1OC`, the negative logarithm of the IC50 (pIC50) in assay [2] is 5.20; in assay [3] it was 6.02. The inhibition in assay [1] turned out to be 100%.

As to `COc1cnc(Nc2ccc(N3CCOCC3)cc2)nc1Nc1cccc(O)c1`, the inhibition in assay [1] came to 74.8%. As for `Oc1ccc(Cl)c(Nc2nc(Nc3ccc(N4CCOCC4)cc3)ncc2Cl)c1`, the inhibition in assay [1] is < 10%. In assay [1], `Oc1cccc(Nc2nc(Nc3ccc(N4CCOCC4)cc3)ncc2Br)c1` returned an inhibition of 21.1%. As for `CSc1cnc(Nc2ccc(N3CCOCC3)cc2)nc1Nc1cccc(O)c1`, the pIC50 was 5.22 in assay [2] and 5.81 in assay [3]. Besides, the inhibition in assay [1] was 100%. Consider `Cc1cnc(Nc2ccc(N3CCOCC3)cc2)nc1Nc1cccc(O)c1`, for which the inhibition in assay [1] was < 10%.

`COc1ccc(Nc2nc(Nc3ccc(N4CCOCC4)cc3)ncc2OC)cc1O`: the inhibition in assay [1] came to 39.7%. The term pKi denotes the negative decadic logarithm of the Ki, by convention in mol/L. The low end stands for a high Ki, the high end for a low Ki. `Cc1cc(Nc2ncc3cc(-c4c(Cl)cccc4Cl)c(=O)n(C)c3n2)ccc1F` had a negative logarithm of the Ki (pKi) in assay [2] of 5.87.

As for `Oc1cccc(Nc2nc(Nc3ccc(N4CCOCC4)cc3)nc3c2SCC3)c1`, the inhibition in assay [1] is < 10%. As to `COc1cnc(Nc2ccc(N3CCOCC3)cc2)nc1Nc1ccc(C)c(O)c1`, the negative-log IC50 (pIC50) in assay [2] is 5.03; in assay [3], 6.51. The inhibition in assay [1] amounted to 100%.
